Vif inh – blocks HIV Vif function. HEK293T cells, Vif self-association by quenched fluorescence, imaging, 24 h. inhibition, % at 7.49 µM. 340,000 compounds, 0.35% hits; in the data active = inhibition above about 50%, passing the limit was not always enough; inconclusive = no clear call, values can overlap the other calls; inactive = below about 31%
Xi reactivation – reactivates the inactive X chromosome in mouse fibroblasts | activation, % at 7.58 µM | 360,000 compounds, 0.055% hits | AID 743238 | XiGFP mouse fibroblasts, % GFP-positive cells imaging, 3 d; cells co-treated with 5-aza-dC sensitizer; scaled so ellipticine positive control = 100%;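 active = mean normalized replicate activation at least 10% and every replicate at or above 10%; inconclusive = only one of the two criteria met; inactive = mean below 10% and not all replicates reach 10%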
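Assay system: SV40-immortalized XiGFP fibroblast cells, line 68-5-11; buffer or medium: DMEM plus 5-aza-dC sensitizer; compound: one concentration, pinned; timing: compounds 3 days, fix/stain 15 min at room temperature; benchmarks: positive control ellipticine, 6 µM final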
Wnt act – Wnt/beta-catenin pathway activation; Wnt/beta-catenin reporter cell assay, activator, plate reader; activation, % at 9.35 µM; 300,000 compounds, 1.2% hits; AID 743398; in the data active = activation above about 30%, passing the limit was not always enough; inconclusive = no clear call, values can overlap the other calls
MITF TRPM1 HTS – increases MITF-driven TRPM1 promoter luciferase signal | SK-MEL-5 TRPM1-promoter luciferase, 24 h; % of positive control, neutral wells = 0 | activation, % at 12.5 µM | 300,000 compounds, 0.75% hits;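 active = mean activation of at least 80% with every replicate also reaching 80%; inconclusive = mean reaches 80% but some replicate falls short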
esBAF inh – SWI/SNF esBAF complex inhibition | 350,000 compounds, 2% hits | reporter increase, % at 12.5 µM | mouse ES cells, Bmi1-luciferase knock-in reporter, 24 h; 100% = twice the neutral-well signal; in the data active = activation above about 40%; inconclusive = no clear call, values can overlap the other calls;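 note: a rise in the Bmi1 reporter signal indicates esBAF inhibition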
esBAF Ring1 qPCR – de-represses Ring1 in mouse ESCs, confirming esBAF inhibition | shares compounds with esBAF inh | mouse ESC E14, Ring1 mRNA RT-qPCR fold change | fold change at 33 µM | 550 tested, under 10 active | AID 743176;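 active = Ring1 gene expression raised more than 2-fold over untreated cells in both replicates at either tested dose; inconclusive = only one replicate above 2-fold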;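 note: Ring1 transcript normalised to actin housekeeping signal by TaqMan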
Fgf4 repress – confirmation of esBAF inhibitors: Fgf4 repression in mouse ESCs | shares compounds with esBAF inh | mouse ESC E14, Fgf4 mRNA qPCR fold change; active compounds read low | Fgf4 expression fold change at 33 µM | 550 compounds, 4% hits;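 active = Fgf4 expression under 0.8 fold of control in both repeat measurements at one or both tested doses; inconclusive = under 0.8 fold in just a single repeat measurement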;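 note: Fgf4 transcript normalised to actin in duplex TaqMan qPCR; cells exposed to compound for 24 h before lysis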
Bmi1 derepress – confirmation of esBAF inhibitors: Bmi1 de-repression in mouse ESCs | fold change at 33 µM | mouse ESE14 ES cells, Bmi1 mRNA qPCR fold; active compounds read high | 550 tested, under 10 active | shares compounds with esBAF inh;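 active = Bmi1 expression fold change above 6 at either tested concentration, seen in replicate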;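 note: higher fold means more Bmi1 de-repression and stronger esBAF inhibition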
A549 cytotox – kills or reduces viability of A549 cells. shares compounds with esBAF inh. A549 cytotoxicity, plate reader. cell viability change % (negative = cytotoxic), % at 25 µM, hits read low. 550 tested, under 10 active. AID 743188; call rule not given here
HepG2 cytotox SP – HepG2 cell cytotoxicity at single point. activity change, negative = inhibition, % at 25 µM. plate reader; active compounds read low. 550 compounds, 4% hits. AID 743189. shares compounds with esBAF inh; in the data active = activity change below about -50%
HEK293 tox SP – HEK293 cell cytotoxicity at single point; shares compounds with esBAF inh; plate reader; activity change, negative = inhibition, % at 25 µM, hits read low; 550 compounds, 3% hits; AID 743190; in the data active = activity change below about -38%, passing the limit was not always enough
Numbers stand for hits; i = inactive; ? = inconclusive; nt = no result shown. Shown are actives, neighbours in structure and some others; about 2.6% of the full set was active somewhere.

SMILES	Vif inh	Xi reactivation	Wnt act	MITF TRPM1 HTS	esBAF inh	esBAF Ring1 qPCR	Fgf4 repress	Bmi1 derepress	A549 cytotox	HepG2 cytotox SP	HEK293 tox SP
CN(C)c1ccc(NC(=O)Nc2ccc3c(c2)nnn3C)cc1	i	i	i	nt	i	nt	nt	nt	nt	nt	nt
N/C(=N\OC(=O)c1cccc(Br)c1)c1ccc(Br)cc1	i	nt	nt	i	i	nt	nt	nt	nt	nt	nt
Cc1ccccc1C(=O)Nc1ccc(O)c2c(=O)cc(-c3ccccc3Cl)oc12	nt	i	i	i	i	nt	nt	nt	nt	nt	nt
CCN(C(=O)CN1C(=O)S/C(=C\C=C\c2ccccc2)C1=O)C1CCS(=O)(=O)C1 (configuration not stated)	i	i	i	i	55.2	i	?	i	i	i	i
C[C@H](CO)N1C[C@H](C)[C@H](CN(C)S(=O)(=O)c2ccc(Cl)cc2)Oc2ccc(NC(=O)Nc3ccccc3)cc2CC1=O	nt	i	nt	nt	i	nt	nt	nt	nt	nt	nt
Cc1ccc(Nc2cccccc2=O)cc1	nt	nt	i	?	55	i	i	i	i	i	i
COc1ccc(C(=O)N2CCc3ccccc32)cc1	i	nt	i	nt	68.3	i	i	i	i	i	i
CNC(=O)c1ccc(-c2cc3onc(-c4ccccc4)c3c(=O)n2C)cc1	i	i	42.5	95.7	81.2	i	i	i	i	i	i
Clc1cccc2sc(N3CCCCC3)nc12	i	nt	nt	nt	61	i	i	i	i	i	i
COc1cc2[nH]c(C(=O)N3CCc4ccccc43)cc2c(OC)c1OC	i	i	i	i	58.1	i	i	i	i	i	i
Clc1ccc(C=NN2CCCCCC2)cc1	i	i	?	i	82	i	i	i	i	i	i
O=C(N/N=C/c1ccc(N2CCOCC2)cc1)c1ccccn1	i	i	36	i	nt	nt	nt	nt	nt	nt	nt
O=C(c1cc2ccccc2[nH]1)N1O[C@@H]2C=C[C@H]1C2	i	i	?	i	42	nt	nt	nt	nt	nt	nt
CN(CC(=O)Nc1ccc(Cl)c(S(=O)(=O)N(C)C)c1)Cc1ccccc1	i	i	i	i	65	nt	nt	nt	nt	nt	nt
Cc1cc(F)ccc1-c1cc(C(=O)Nc2ccc(F)cc2)[nH]n1	i	i	i	nt	70.7	i	i	i	i	i	i
N#Cc1ccc(C=NN2CCCCCC2)cc1	i	i	48	i	69	i	?	i	i	i	i
CCOc1ccc(-c2nc(CSc3nnc(N)s3)cs2)cc1	i	nt	nt	i	49.1	nt	nt	nt	nt	nt	nt
CCC(=O)N1CC2(C1)CN(S(C)(=O)=O)[C@H](CO)c1[nH]c3cc(OC)ccc3c12	nt	i	nt	nt	nt	nt	nt	nt	nt	nt	nt
Cc1ccc(N=Nc2cc(C)ccc2O)c(C)c1	i	i	i	i	87	i	?	i	i	-50	i
Cc1cc(C)c2c(N)c(C(=O)Nc3ccccc3Br)sc2n1	i	i	i	i	60.6	i	i	i	i	i	i
c1ccc(-c2cnnc(N3CCCCC3)n2)cc1	i	nt	i	86	55	i	i	i	i	i	i
CC(C)CN1C(=O)C(=O)N(CC(=O)NCc2ccc3c(c2)OCO3)C1=O	nt	nt	nt	i	i	nt	nt	nt	nt	nt	nt
Cc1cc(C(=O)Nc2cccc3c2O[C@@H](CN(C)S(=O)(=O)c2ccc(Cl)cc2)[C@H](C)CN([C@@H](C)CO)C3=O)n(C)n1	nt	i	nt	nt	i	nt	nt	nt	nt	nt	nt
C[C@@H]1CCCCO[C@@H](CN(C)CC2CCCCC2)[C@H](C)CN([C@H](C)CO)C(=O)c2cc(NC(=O)Nc3ccccc3)ccc2O1	nt	i	nt	nt	i	nt	nt	nt	nt	nt	nt
C[C@@H]1CN([C@H](C)CO)C(=O)c2cccc(NS(=O)(=O)c3ccc(Cl)cc3)c2O[C@H]1CN(C)S(=O)(=O)c1ccccc1	nt	i	nt	nt	i	nt	nt	nt	nt	nt	nt
SMILES	Vif inh	Xi reactivation	Wnt act	MITF TRPM1 HTS	esBAF inh	esBAF Ring1 qPCR	Fgf4 repress	Bmi1 derepress	A549 cytotox	HepG2 cytotox SP	HEK293 tox SP
COc1cccc(/C=C2\SC(N3CCC(C)CC3)=NC2=O)c1OC	i	i	i	i	i	nt	nt	nt	nt	nt	nt
CCN(CC)S(=O)(=O)c1cccc(-c2cn3cc(C)ccc3n2)c1	i	nt	nt	i	65	i	0.77	i	i	i	i
COc1ccc(-c2coc3cc(O)c(OC)cc3c2=O)cc1	i	i	i	i	i	nt	nt	nt	nt	nt	nt
Cc1cccc(C)c1OCc1cc(C(=O)N2CCC(C3CCCCC3)C2)no1 (configuration not stated)	i	i	i	i	56	i	i	i	i	i	i
Cc1ccc(SCCN2CCC(C)CCC2=O)cc1 (configuration not stated)	nt	i	i	?	82.7	i	?	i	i	i	i
Cc1noc(C)c1C(=O)Nc1nc2ccccc2s1	i	i	i	i	72	i	i	i	i	i	i
O=C(CC(=O)c1ccccc1)c1ccccc1	i	i	i	i	86.1	i	i	i	i	i	i
CN(C)c1ccc(C(=O)c2ccccc2)cc1	i	nt	i	i	57.7	i	?	i	i	i	i
O=C(C[C@@H]1CC[C@@H](NC(=O)NC2CCCC2)[C@H](CO)O1)NCc1ccc(F)cc1	nt	i	nt	nt	i	nt	nt	nt	nt	nt	nt
COc1ccc2c3c(n(C)c2c1)[C@H](CO)N(Cc1nccs1)CC31CN(C(C)=O)C1	nt	i	nt	nt	nt	nt	nt	nt	nt	nt	nt
ClCCn1cnc2c(SCc3ccccc3)ncnc21	i	i	i	138.1	58.8	i	?	i	i	i	-52.8
O=C(C[C@@H]1CC[C@H]2[C@@H](COC[C@@H](O)CN2Cc2ccncc2)O1)NCC1CC1	nt	i	nt	nt	i	nt	nt	nt	nt	nt	nt
CC(C)(C)c1cc(C(=O)Nc2ccccc2)ccn1	i	nt	i	nt	i	nt	nt	nt	nt	nt	nt
CCC(=O)Nc1cccc(NC(=O)c2ccc(Br)cc2)c1	i	i	i	i	nt	nt	nt	nt	nt	nt	nt
O=C(Nc1ccc(F)cc1F)NC1CCCCCCC1	i	i	i	i	63.1	i	i	i	i	-50.9	i
Cc1cc(C)cc(NC(=O)Nc2ccc3c(c2)CCC3)c1	i	i	i	i	i	nt	nt	nt	nt	nt	nt
COc1ccc(S(=O)(=O)N(C)C[C@H]2OCCCC[C@H](C)Oc3ccc(NS(=O)(=O)c4cccs4)cc3C(=O)N([C@H](C)CO)C[C@H]2C)cc1	nt	i	nt	nt	i	nt	nt	nt	nt	nt	nt
N#Cc1ccccc1NC(=O)COC(=O)c1cccs1	i	i	i	i	nt	nt	nt	nt	nt	nt	nt
C[C@@H]1CN([C@H](C)CO)C(=O)c2cc(NS(C)(=O)=O)ccc2O[C@@H](C)CCCCO[C@H]1CN(C)C(=O)Nc1ccc(C(F)(F)F)cc1	nt	i	nt	nt	i	nt	nt	nt	nt	nt	nt
COc1cccc(Nc2cc(C)c3ccccc3n2)c1	i	i	i	i	65.6	i	i	i	i	i	i
CCc1c(C(=O)OCc2ccccc2)[nH]c(C)c1C	i	i	i	i	53.1	i	i	i	i	i	i
